SENP1 inh: inhibitors of human SENP1 SUMO protease catalytic domain | Q9P0U3 | recombinant SENP1 catalytic domain, CyPet-SUMO1-YPet FRET cleavage | inhibition, % at 10 µM | 360,000 tested, 0.21% active | AID 624204;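 active = inhibition at least 30% at 10 µM, raw YFP signal under a set limit, fluorescence ratio 0.5 to 1.5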;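 also: 0% = enzyme with DMSO and 100% = no enzyme wells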
Target sequence (Q9P0U3 419-644 limits assumed): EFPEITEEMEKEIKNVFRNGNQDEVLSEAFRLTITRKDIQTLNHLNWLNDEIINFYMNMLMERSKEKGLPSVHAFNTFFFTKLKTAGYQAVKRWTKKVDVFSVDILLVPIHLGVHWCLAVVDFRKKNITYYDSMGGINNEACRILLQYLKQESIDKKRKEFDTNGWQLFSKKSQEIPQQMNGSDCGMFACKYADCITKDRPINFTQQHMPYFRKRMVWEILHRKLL
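Assay system: hSENP1 catalytic domain, recombinant. Amount: SENP1 enzyme, 20 pM final. Schedule: 50 min reaction, RT, dark. Technique: FRET, CFP and YFP emission. Control set: no-enzyme wells low, DMSO-plus-enzyme wells high control.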
FAS TE block: FAS thioesterase (human) inhibition | recombinant FAS-TE, OMFH fluorogenic substrate, fluorescence endpoint | inhibition, % at 15 µM | P49327 | 360,000 tested, 0.67% active;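 active = compounds whose normalised, plate-corrected inhibition of enzyme fluorescence in the single-dose primary screen is 50% or more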;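 also: 0% = DMSO with enzyme and 100% = substrate without enzyme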
ADAM17 inh: inhibits human ADAM17; P78536; recombinant ADAM17, EDANS/DABCYL FRET peptide cleavage; inhibition, % at 6.95 µM; 370,000 tested, 0.83% active; AID 720648;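 active = inhibition above the mean of compounds lying between control limits plus 3 SD, set per campaign, cut at about 8.5% in these data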;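 also: 0% = DMSO-only wells as the low control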
ADAM10 inh: inhibits human ADAM10 | O14672 | recombinant ADAM10, EDANS/DABCYL FRET peptide cleavage, 3 h | inhibition, % at 7 µM | 370,000 tested, 0.62% active | AID 720582;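 active = inhibition above a per-campaign cutoff equal to the mean of compounds falling between control-based bounds plus 3 SD, cut at about 20% in these data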;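 also: 0% = DMSO wells while the 100% control is not disclosed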
ADAM10 confirm: confirmation of inhibitors of human ADAM10; inhibition, % at 6.95 µM; ADAM10 QFRET peptide cleavage, EDANS fluorescence; shares compounds with ADAM10 inh; 2,100 tested, 1% active;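 active = inhibition above about 20% chosen separately for each screening run, limit read from the data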;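 also: 0% = DMSO wells and 100% = marimastat wells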
ADAM17 ctr: inhibits human ADAM17 in ADAM10 exosite counter-screen | shares compounds with ADAM10 inh | ADAM17 QFRET peptide cleavage, EDANS fluorescence | inhibition, % at 6.95 µM | 2,100 tested, 0.5% active | AID 743214;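 active = mean triplicate inhibition above the solvent-only control wells' mean plus 3 SD, cut at about 12% in these data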;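 also: 0% = DMSO wells and 100% = marimastat wells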
* marks the source's active call; other numbers are inactive results; x = no result given; ! = not active in a repeat. Hits are enriched below; roughly 1.9% of the tested compounds scored in any of these assays.

SMILES	SENP1 inh	FAS TE block	ADAM17 inh	ADAM10 inh	ADAM10 confirm	ADAM17 ctr
Cc1onc(-c2ccccc2Cl)c1C(=O)Nc1nnc(Cc2ccc(Cl)cc2)s1	-2.1	5.6	7.7	23.4*	4.7	0.6
Cc1ccc(S(=O)(=O)NC2c3cccc4cccc(c34)C2Sc2nc(C)cc(C)n2)cc1 (configuration not stated)	-4.6	25.6	7.1	20.0*	7.5	2.4
CC(=O)N[C@@H](Cc1c[nH]c2ccccc12)C(=O)OCc1cc(C(F)(F)F)cc(C(F)(F)F)c1	-0.4	27.7	2.7	24.1*	-0.8	-0.6
C=CCn1c(COc2ccc(C)cc2)nnc1SCc1ccc([N+](=O)[O-])cc1	x	x	3.2	4.6	x	x
COCCn1c(SCC(=O)N2CCCC2)nc2c(c1=O)SCC2	0.1	-10.8	7.3	21.0*	5.8	1.5
NC(=O)c1ncn([C@@H]2O[C@H](C(=O)N[C@H](Cc3c[nH]c4ccccc34)C(=O)N3CCN(C(=O)C4CC4)CC3)[C@@H](O)[C@H]2O)n1	x	x	-5.4	-12.2	x	x
Cc1ccc2c(c1)C1CS(=O)(=O)N(Cc3ccc(F)cc3)CN1C2 (configuration not stated)	x	x	-1.2	-4.7	x	x
CCCCC[C@H](C)N1C[C@@H](COCc2ccccc2)Oc2cc(N3CC[C@@H](O)C3)ccc2S1(=O)=O	-0.5	24.9	6.7	7.1	x	x
Cc1sc2ncnc(N3CCC(C(=O)NNC(=O)COc4ccc(Cl)cc4)CC3)c2c1C	0.9	13.7	1.8	21.4*	1.5	0.5
CN(C)S(=O)(=O)c1ccc(N2CCCC2)c(C(=O)NCC(=O)Nc2ccc(F)c(F)c2)c1	-0.3	33.0	-3.5	-8.2	x	x
Cc1sc2ncnc(N3CCC(C(=O)NNC(=O)COc4ccccc4Cl)CC3)c2c1C	-0.2	4.4	-0.1	25.6*	2.6	2.0
COC(=O)c1cc(C(c2ccccc2O)C2CCCO2)n2cccc(C(C)(C)C)c12 (configuration not stated)	x	x	-65.7	-260.7	x	x
Cc1ccc(OCC(=O)N/N=C/c2cn(Cc3ccccc3)c3ccccc23)cc1	0.8	19.5	5.8	22.8*	1.0	1.6
O=[N+]([O-])c1ccccc1-c1nc(-c2ccc(Br)o2)no1	-1.1	25.4	5.2	22.5*	1.2	1.2
COc1ccc2c(c1)[C@H]1[C@H](CO2)[C@H](c2ccccc2)[C@]2(C)C(=O)Nc3cc(OC)c(OC)cc3C(=O)N12	-17.5	35.7	6.4	10.6	x	x
CC(C)COc1ccc(CNC(=S)Nc2ccccc2)cc1Cl	5.0	17.8	4.7	21.2*	10.3	1.5
O=S(=O)(Cc1ccccc1)N1CCCC(c2nc(-c3ccc(F)cc3)no2)C1 (configuration not stated)	-1.5	25.6	-3.8	-1.9	x	x
CCOc1ccc(S(=O)(=O)n2cc(-c3ccc(F)cc3)c(N)n2)cc1	1.3	16.2	2.5	11.8	x	x
OC(c1ccccc1)(c1nc(/C=C/c2ccccc2)cs1)C(F)(F)F (configuration not stated)	2.3	38.5	6.8	21.0*	7.9	3.1
COP(=O)(O)CCOCCC(CC(C)C)NC(=O)OCc1ccccc1 (configuration not stated)	x	x	-9.6	-21.6	x	x
CC1(C)CC(=O)C=C(Nc2ccccc2NC(=O)c2ccc(F)cc2F)C1	x	x	-1.6	-6.6	x	x
O=C([C@@H]1C[C@H]1c1ccccc1)N1CC[C@H]2[C@H](CCCN2Cc2ccc(F)cc2)C1	x	x	-5.7	-4.3	x	x
CCCOc1ccc(C(=O)CCC(=O)OCC(=O)N2CCN(S(=O)(=O)c3ccc(C)cc3C)CC2)cc1	0.3	23.4	7.5	20.8*	5.4	1.3
Cc1noc(C)c1NC(=O)Nc1cccc2c1O[C@H](CN(C)C(=O)Nc1ccc3c(c1)OCO3)[C@@H](C)CN([C@H](C)CO)C2=O	0.2	29.4	-1.2	-23.3	x	x
O=C(c1cccs1)N1CC[C@H]2[C@H](CCCN2Cc2ccc(F)cc2)C1	x	x	-3.5	-6.8	x	x
SMILES	SENP1 inh	FAS TE block	ADAM17 inh	ADAM10 inh	ADAM10 confirm	ADAM17 ctr
Cc1cc(N2CCCC2)ccc1/C=C1\NC(=S)N(C)C1=O	-25.3	-5.2	3.6	24.6*	1.5	-0.2
COC(=O)C1=C(C)N(Cc2ccc(Br)cc2)C(=S)NC1c1cccc(F)c1 (configuration not stated)	x	x	0.9	-1.0	x	x
Cc1ccc(Cn2cc(CN(C(C)(C)C)S(=O)(=O)c3ccc(F)cc3Br)nn2)cc1	x	x	-3.2	-5.3	x	x
COC(=O)c1ccc(COc2nc(C)cc(C)c2C#N)o1	-4.5	13.4	5.0	-8.3	x	x
c1ccc2c(c1)CSc1ccccc1N2	0.8	15.6	7.7	20.6*	1.7	0.5
COc1ccc(N2CCN(C(=O)CN(c3ccc(OC)cc3)S(=O)(=O)c3ccccc3)CC2)cc1	2.8	15.7	1.3	20.6*	3.4	-0.5
FC(F)(F)c1ccc(-c2nc(=S)[nH][nH]2)cc1	1.6	-0.5	2.8	25.4*	0.9	1.6
O=C(NCCn1cc(SCc2ccc(F)cc2)c2ccccc21)c1ccccc1F	2.3	35.2	x	x	x	x
O=C(O)c1cccc(S(=O)(=O)Nc2ccc(O)c(Sc3nc4ccccc4s3)c2)c1	4.0	-4.5	-2.1	1.4	x	x
Cc1ccc(/C=C/C(=O)Nc2ccc(S(=O)(=O)Nc3onc(C)c3C)cc2)cc1	1.6	-3.5	1.4	21.4*	-1.0	0.3
CCOC(=O)c1c(C)[nH]c(C)c1C(=O)CSc1nc2ccccc2c(=O)n1-c1ccc(C)cc1	0.6	-17.9	3.9	7.2	x	x
CC1(c2ccccc2)NC(=O)N(CC(=O)Nc2ccc(S(N)(=O)=O)cc2)C1=O (configuration not stated)	-0.8	-0.9	-1.5	1.0	x	x
COC(=O)C1CN(C2CCCC2)CCS(=O)(=O)N1Cc1ccc(OC)cc1 (configuration not stated)	x	x	-3.1	-2.2	x	x
Cc1cc(C)c(O)c(-c2cc(C(=O)Nc3ccc(S(=O)(=O)N4CCOCC4)cc3)[nH]n2)c1	1.0	19.5	7.9	21.1*	5.8	2.0
COc1ccc(C2NC(=S)N(Cc3ccc(Cl)cc3)C(C)=C2C(C)=O)cc1 (configuration not stated)	x	x	5.7	22.4*	3.1	1.6
CCOC(=O)c1cc(-c2ccccc2C)n(CC2CC(c3ccc(OC)cc3)=NO2)n1 (configuration not stated)	-0.5	19.3	7.8	22.8*	0.9	0.1
CC(=O)N1CCN(C2=Nc3cccc4cccc2c34)CC1	-22.7	-10.3	-34.4	-93.8	x	x
CN1C2=N[C@@H](c3ccccc3)CC(=O)N2/C(=C\c2ccccc2)[C@H]1c1ccccc1	x	x	5.8	18.4	x	x
Cc1ccccc1Nc1nc(Nc2ccccc2C)nc(SC2=NCCS2)n1	2.4	26.0	7.0	19.8*	5.7	1.6
Cc1ccc(S(=O)(=O)N2[C@@H](c3ccc(Cl)cc3)C(C(=O)O)=CC[C@H]2c2ccc(C(C)C)cc2)cc1	0.6	32.3	0.8	20.7*	1.3	-0.4
COc1cc2cnc(-c3ccccc3)c(C(=O)c3ccc(F)cc3)c2cc1OC	0.0	15.3	0.7	5.8	x	x
